Reference: PMC5935190 (Drug Design, Development and Therapy, 2018)
Converted amounts (≈) assume the structure as drawn. “Also recorded” adds a separate entry of the source.

Experiments:
M. tuberculosis H37Rv [1] = type: cell-based, Mycobacterium tuberculosis
M. tuberculosis BioA = target: T1, M. tuberculosis BioA (Mycobacterium tuberculosis, UniProt P9WQ81); assay: biochemical; type: biochemical
T1 sequence (P9WQ81 1-437): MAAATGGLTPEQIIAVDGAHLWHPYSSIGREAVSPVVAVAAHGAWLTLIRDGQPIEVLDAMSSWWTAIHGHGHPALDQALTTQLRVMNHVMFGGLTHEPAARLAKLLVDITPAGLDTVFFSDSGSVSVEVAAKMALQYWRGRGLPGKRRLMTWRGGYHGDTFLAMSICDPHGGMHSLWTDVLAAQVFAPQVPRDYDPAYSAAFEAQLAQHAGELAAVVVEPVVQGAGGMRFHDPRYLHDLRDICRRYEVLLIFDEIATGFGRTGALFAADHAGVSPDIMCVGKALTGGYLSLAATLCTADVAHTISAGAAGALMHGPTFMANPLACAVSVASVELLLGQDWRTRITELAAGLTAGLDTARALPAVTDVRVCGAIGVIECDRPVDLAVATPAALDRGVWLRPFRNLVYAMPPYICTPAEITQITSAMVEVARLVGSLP

[2] = system: Chinese hamster ovary cell line (CHO); assay: Cytotoxicity assay; type: cell-based; settings: at 50 μg/mL
Outline: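 CHO cells were grown in DMEM with 10% FBS and 1X antibiotic-antimycotic, then seeded at 1×10^4 cells per well. They were exposed to the test compound at 1 μg/mL to 200 μg/mL for 48 h. 0.01% resazurin dye was then added to measure cell viability.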

M. tuberculosis H37Rv [3] = assay: microbe, parasite or virus in culture; type: cell-based; settings: Mycobacterium tuberculosis, read-out: MIC90 in Sauton's medium

## O=C(O)c1ccc(C=NNC(=O)c2cccc3ccccc23)cc1 [Compound X21]
M. tuberculosis H37Rv [1]
  MIC90 (μM) for M. tuberculosis growth inhibition: 7.86 µM
  MIC90 (μg/mL) for M. tuberculosis growth inhibition: 2.5 µg/mL
M. tuberculosis BioA
  Percent inhibition of BioA at 100 μg/mL: weak inhibition; also recorded: poor inhibition

## CC1(c2ccc(S(=O)(=O)c3ccccc3)cc2)OC(=O)C=CC1=O (stereo not shown) [Compound A65, 6-methyl-6-[4-(phenylsulfonyl)phenyl]-2H-pyran-2,5(6H)-dione]
M. tuberculosis BioA; IC50 (μM) BioA
  IC50: 114 µM
M. tuberculosis BioA; IC50 (μg/mL) BioA, mean ± SD
  IC50: 114 µM
[2]
  Toxicity in CHO cell line: moderate toxicity
M. tuberculosis H37Rv [3]
  MIC90: 80 µg/mL (≈ 234 µM)
